# ChEMBL document CHEMBL3297658, “Potent fluorinated agelastatin analogues for chronic lymphocytic leukemia: design, synthesis, and pharmacokinetic studies” (J Med Chem, 2014)
# Columns and labels:
# [1] = Antitumor activity against human JVM2 cells assessed as cell viability after 48 hrs by FACS analysis; type: functional, cell-based; conditions: JVM-2, 48 h
# Outline: (§1)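 Primary CLL patient cells or JVM-2 line cultured 48 h (37 °C, 5% CO2) in RPMI + 10% FBS with graded compound. Stained 30 min at 37 °C with 40 nM DiOC6 and 10 μg/mL PI, then flow cytometry (525 nm DiOC6, 600 nm PI). Viability = % DiOC6+/PI− relative to untreated or vehicle control. EC50 and SE fitted from dose–response curves.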
# Liver = experiment: Metabolic stability in mouse liver microsomes at 100 uM measured after 1 hr by LC/MS analysis in presence of 1 mM NADPH; type: ADME
# Outline: (§2)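 Microsomes (final protein 5 mg/mL, mouse or human) in 0.1 M sodium phosphate pH 7.4 with compound at 100 μM final (DMSO <1%). Preincubated 5 min at 37 °C, started with NADPH (1 mM final), run 60 min at 37 °C with agitation. Stopped with MeOH and centrifuged; supernatant analysed by LCMS. Controls: zero time, no NADPH, heat-inactivated microsomes, and 7-ethoxycoumarin as CYP substrate.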
# [2] = Antitumor activity against CLL2 cells isolated from CLL patient assessed as cell viability after 48 hrs by FACS analysis; type: functional, cell-based, Homo sapiens; outline: as §1
# Liver microsome = experiment: Metabolic stability in human liver microsomes at 100 uM measured after 1 hr by LC/MS analysis in presence of 1 mM NADPH; type: ADME; outline: as §2
# [3] = Antitumor activity against CLL1 cells isolated from CLL patient assessed as cell viability after 48 hrs by FACS analysis; type: functional, cell-based; conditions: Homo sapiens; outline: as §1
# HeLa = experiment: Antitumor activity against human HeLa cells assessed as cell viability by MTT assay; type: functional, cell-based
# Outline: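 Adherent HeLa cells exposed to compound, then medium replaced with 0.5 mg/mL MTT in phenol-red-free RPMI and incubated overnight at 37 °C. Lysed with 15% SDS/0.015 M HCl and OD read at 570 nm once formazan dissolved. EC50 and SE derived from dose–response curves.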
# [4] = Antitumor activity against CLL4 cells isolated from CLL patient assessed as cell viability after 48 hrs by FACS analysis; type: functional, cell-based; conditions: Homo sapiens; outline: as §1
# [5] = Antitumor activity against CLL5 cells isolated from CLL patient assessed as cell viability after 48 hrs by FACS analysis; type: functional, cell-based; conditions: Homo sapiens; outline: as §1
# [6] = Antitumor activity against CLL3 cells isolated from CLL patient assessed as cell viability after 48 hrs by FACS analysis; type: functional, cell-based; conditions: Homo sapiens; outline: as §1
# [7] = Antitumor activity against CLL6 cells isolated from CLL patient assessed as cell viability after 48 hrs by FACS analysis; type: functional, cell-based; conditions: Homo sapiens, CLL6, 48 h; outline: as §1
# Plasma = experiment: Protein binding in BALB/c mouse plasma at 50 uM after 1 to 24 hrs by LC-MS method; type: ADME, cell-free
# Outline: (§3)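 Compound added to pooled female BALB/c mouse plasma or serum, or to human AB serum, at 50 μM final (1% DMSO) and incubated at 37 °C with gentle agitation. Aliquots taken at 0, 0.5, 1, 2, 8, 18 and 24 h, proteins precipitated with CH3CN, spun at 3000g for 10 min, supernatant analysed by LCMS. Run in triplicate.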
# [8] = AUC in BALB/c mouse plasma at 5 mg/kg, ip administered as single dose by LC/MS analysis; type: ADME, organism-based; design: dose 5 mg/kg, route intraperitoneal
# Outline: (§4)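 Female BALB/c mice dosed at 6 weeks of age with a single intraperitoneal dose of 2.5 or 5.0 mg/kg, n = 4. Tail-vein blood taken at set times and stored at -80 °C. Samples precipitated with CH3CN, spun at 3000g for 10 min, concentrated, reconstituted in 1:1 CH3CN/H2O and quantified by LCMS. PK parameters derived from the concentration–time curves.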
# [9] = Drug recovery in BALB/c mouse serum at 50 uM after 24 hrs by LC-MS method; type: ADME, cell-free; conditions: read-out: Drug recovery; outline: as §3
# [10] = Lipophilicity, log P of compound at 25 degC; type: physicochemical; conditions: octanol/water
# [11] = AUC in BALB/c mouse plasma at 2.5 mg/kg, ip administered as single dose by LC/MS analysis; type: ADME, organism-based; design: dose 2.5 mg/kg, route intraperitoneal; outline: as §4
# [12] = Drug recovery in BALB/c mouse plasma at 50 uM after 24 hrs by LC-MS method; type: ADME, cell-free; conditions: read-out: Drug recovery; outline: as §3
# [13] = Cmax in BALB/c mouse plasma at 5 mg/kg, ip administered as single dose by LC/MS analysis; type: ADME, organism-based; design: dose 5 mg/kg, route intraperitoneal; outline: as §4
# Serum [14] = experiment: Protein binding in human AB serum at 50 uM after 1 to 24 hrs by LC-MS method; type: ADME; outline: as §3
# [15] = Half life in BALB/c mouse plasma at 5 mg/kg, ip administered as single dose by LC/MS analysis; type: ADME, organism-based; design: dose 5 mg/kg, route intraperitoneal; outline: as §4
# [16] = Solubility of compound in water at 25 degC; type: physicochemical; conditions: buffer
# [17] = Drug recovery in human AB serum at 50 uM after 24 hrs by LC-MS method; type: ADME, cell-free; conditions: read-out: Drug recovery; outline: as §3
# [18] = Tmax in BALB/c mouse plasma at 5 mg/kg, ip administered as single dose by LC/MS analysis; type: ADME, organism-based; design: dose 5 mg/kg, route intraperitoneal; outline: as §4
# [19] = Half life in BALB/c mouse plasma at 2.5 mg/kg, ip administered as single dose by LC/MS analysis; type: ADME, organism-based; design: dose 2.5 mg/kg, route intraperitoneal; conditions: BALB/c, plasma; outline: as §4
# [20] = Cmax in BALB/c mouse plasma at 2.5 mg/kg, ip administered as single dose by LC/MS analysis; type: ADME, organism-based; design: dose 2.5 mg/kg, route intraperitoneal; outline: as §4
# Serum [21] = experiment: Protein binding in BALB/c mouse serum at 50 uM after 1 to 24 hrs by LC-MS method; type: ADME; outline: as §3
# [22] = Tmax in BALB/c mouse plasma at 2.5 mg/kg, ip administered as single dose by LC/MS analysis; type: ADME, organism-based; design: dose 2.5 mg/kg, route intraperitoneal; outline: as §4
smiles,measurement,setting,value
CN1C(=O)N[C@H]2[C@@H]3NC(=O)c4cccn4[C@@H]3C[C@]21O,EC50,[1],120 µM
same,Stability,Liver,Stable
same,EC50,"[2]; Homo sapiens, CLL2, 48 h",3.9 µM
same,Stability,Liver microsome,Stable
same,EC50,[3],541 µM
same,EC50,HeLa,61.5 µM
CN1C(=O)N[C@H]2[C@@H]3NC(=O)c4ccc(Cl)n4[C@@H]3C[C@]21O,EC50,[4],1.98 µM
same,EC50,[1],0.2 µM
same,EC50,[5],0.34 µM
same,EC50,[6],3.8 µM
same,EC50,"[2]; Homo sapiens, CLL2, 48 h",0.32 µM
same,EC50,[7],2.2 µM
same,EC50,[3],0.95 µM
same,EC50,HeLa,0.63 µM
CN1C(=O)N[C@H]2[C@@H]3NC(=O)c4ccc(C#N)n4[C@@H]3C[C@]21O,EC50,[4],8.41 µM
same,EC50,[1],38 µM
same,EC50,[5],4.79 µM
same,EC50,[6],8.37 µM
same,EC50,"[2]; Homo sapiens, CLL2, 48 h",0.71 µM
same,EC50,[7],0.84 µM
same,EC50,[3],11.1 µM
same,EC50,HeLa,3.4 µM
CN1C(=O)N[C@H]2[C@@H]3NC(=O)c4cc(Br)c(Br)n4[C@@H]3C[C@]21O,EC50,[1],3.53 µM
same,EC50,"[2]; Homo sapiens, CLL2, 48 h",4.46 µM
same,EC50,[3],26.3 µM
CN1C(=O)N[C@H]2[C@@H]3NC(=O)c4cc(Br)cn4[C@@H]3C[C@]21O,EC50,[1],71.5 µM
same,EC50,"[2]; Homo sapiens, CLL2, 48 h",9.22 µM
same,EC50,[3],19.4 µM
CN1C(=O)N[C@H]2[C@@H]3NC(=O)c4cc(Cl)c(Cl)n4[C@@H]3C[C@]21O,EC50,[4],4.42 µM
same,EC50,[1],0.28 µM
same,EC50,[5],2.02 µM
same,EC50,[6],0.98 µM
same,EC50,"[2]; Homo sapiens, CLL2, 48 h",0.52 µM
same,EC50,[7],7.5 µM
same,EC50,[3],1.56 µM
same,EC50,HeLa,0.6 µM
CN1C(=O)N[C@H]2[C@@H]3NC(=O)c4cc(Cl)cn4[C@@H]3C[C@]21O,EC50,[1],5.33 µM
same,EC50,"[2]; Homo sapiens, CLL2, 48 h",6.05 µM
same,EC50,[3],35.9 µM
CN1C(=O)N[C@H]2[C@@H]3NC(=O)c4ccc(I)n4[C@@H]3C[C@]21O,EC50,[4],3.04 µM
same,EC50,[1],2.62 µM
same,EC50,[5],3.06 µM
same,EC50,[6],6.61 µM
same,EC50,"[2]; Homo sapiens, CLL2, 48 h",0.73 µM
same,EC50,[7],12.9 µM
same,EC50,[3],5.96 µM
same,EC50,HeLa,1.18 µM
CN1C(=O)N[C@H]2[C@@H]3NC(=O)c4cc(I)c(I)n4[C@@H]3C[C@]21O,EC50,[1],49 µM
same,EC50,"[2]; Homo sapiens, CLL2, 48 h",96 µM
same,EC50,[3],26.4 µM
same,EC50,HeLa,262 µM
CN1C(=O)N[C@H]2[C@@H]3NC(=O)c4cc(I)cn4[C@@H]3C[C@]21O,EC50,[1],222 µM
same,EC50,"[2]; Homo sapiens, CLL2, 48 h",94.9 µM
same,EC50,[3],25.5 µM
same,EC50,HeLa,0.061 µM
CN1C(=O)N[C@H]2[C@@H]3NC(=O)c4ccc(C(F)(F)F)n4[C@@H]3C[C@]21O,EC50,[4],0.33 µM
same,PPB,Plasma,Not Active
same,EC50,[1],0.66 µM
same,AUC,[8],6.51 µM·h
same,EC50,[5],28.4 µM
same,EC50,[6],3.04 µM
same,Stability,Liver,Stable
same,"remaining at 24 h, 50 µM",[9],65%
same,EC50,"[2]; Homo sapiens, CLL2, 48 h",0.064 µM
same,logP,[10],0.78
same,EC50,[7],0.65 µM
same,AUC,[11],12.9 µM·h
same,"remaining at 24 h, 50 µM",[12],65%
same,Cmax,[13],3.25 µM
same,PB,Serum [14],Not Active
same,Stability,Liver microsome,Stable
same,half-life,[15],45 min
same,solubility,[16],300 µg/mL
same,"remaining at 24 h, 50 µM",[17],65%
same,EC50,[3],0.43 µM
same,Tmax,[18],30 min
same,half-life,[19],72 min
same,EC50,HeLa,0.15 µM
same,Cmax,[20],4.18 µM
same,PB,Serum [21],Not Active
same,Tmax,[22],15 min
CN1C(=O)N[C@H]2[C@@H]3NC(=O)c4cc(C(F)(F)F)c(C(F)(F)F)n4[C@@H]3C[C@]21O,EC50,[1],41 µM
same,EC50,"[2]; Homo sapiens, CLL2, 48 h",19.2 µM
same,EC50,HeLa,153 µM
CN1C(=O)N[C@H]2[C@@H]3NC(=O)c4cc(C(F)(F)F)cn4[C@@H]3C[C@]21O,EC50,[1],22.8 µM
same,EC50,"[2]; Homo sapiens, CLL2, 48 h",4.68 µM
same,EC50,[3],45.1 µM
same,EC50,HeLa,19.6 µM
CN1C(=O)N[C@H]2[C@@H]3NC(=O)c4ccc(C(F)F)n4[C@@H]3C[C@]21O,EC50,[1],4.66 µM
same,EC50,"[2]; Homo sapiens, CLL2, 48 h",5.44 µM
same,EC50,[3],13 µM
same,EC50,HeLa,4.01 µM
CN1C(=O)N[C@H]2[C@@H]3NC(=O)c4cc(I)c(Br)n4[C@@H]3C[C@]21O,EC50,[1],162 µM
same,EC50,"[2]; Homo sapiens, CLL2, 48 h",48.2 µM
same,EC50,[3],211 µM
same,EC50,HeLa,86.7 µM
CO[C@@]12C[C@@H]3[C@H]([C@@H]1N(C)C(=O)N2C)N(C)C(=O)c1ccc(Br)n13,EC50,[1],55.7 µM
same,EC50,"[2]; Homo sapiens, CLL2, 48 h",47.7 µM
same,EC50,[3],140 µM
same,EC50,HeLa,59 µM
CN1C(=O)N[C@@]2(O)[C@@H]3NC(=O)c4ccc(Br)n4[C@@H]3C[C@@]12O,EC50,[1],4.07 µM
same,EC50,"[2]; Homo sapiens, CLL2, 48 h",10 µM
same,EC50,[3],84.6 µM
same,EC50,HeLa,7.63 µM
CN1C(=O)N[C@H]2[C@@H]3NC(=O)c4ccc(Br)n4[C@@H]3C[C@]21O (stereo in doubt; 3) [AGELASTATIN A],EC50,[2]; cll2,> 1 µM
O=C1N[C@H]2[C@@H]3NC(=O)c4ccc(Br)n4[C@@H]3C[C@@]2(O)N1 [AGELASTATIN D],EC50,[1],13.2 µM
same,EC50,"[2]; Homo sapiens, CLL2, 48 h",29 µM
same,EC50,[3],91.1 µM
CCOc1ccc2ccc(=O)oc2c1 [ETHOXYCOUMARIN],Stability,Liver,Unstable
same,Stability,Liver microsome,Unstable
Nc1nc(F)nc2c1ncn2[C@@H]1O[C@H](CO)[C@@H](O)[C@@H]1O [FLUDARABINE],EC50,[4],0.64 µM
same,EC50,[1],10.4 µM
same,EC50,[5],0.16 µM
same,EC50,[6],0.35 µM
same,EC50,"[2]; Homo sapiens, CLL2, 48 h",2.66 µM
same,EC50,[7],1.6 µM
same,EC50,[3],17.1 µM
same,EC50,HeLa,16 µM
